In ChEMBL document CHEMBL4680077, “Differentiation of skeletal osteogenic progenitor cells to osteoblasts with 3,4-diarylbenzopyran based amide derivatives: Novel osteogenic agents” (Eur J Med Chem, 2016):
Active and inactive are the calls of the source. No cut-off for these calls is given here.

Columns and labels:
[1] = Acute toxicity in Swiss albino mouse assessed as body weight at 50 mg/kg, po observed on day 1 (reference value: 20.38 +/- 0.24 g); assay type: organism-based; conditions: in vivo, 24 h, time 1 day
[2] = system: Mus musculus; experiment: In vivo osteogenic activity in ovariectomized BALB/c mouse assessed as increase in femur bone volume density at 1 to 10 mg/kg, po via gavage administered for 1 month by microCT imaging analysis; assay type: functional, organism-based; conditions: dose 1-10 mg/kg, time 1.0 months
How it was run: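 Ovariectomized female balb/c mice, 8 weeks old, 10 per group, received 1.0 or 10.0 mg kg-1 once daily by oral gavage (gum acacia vehicle) for 4 weeks, alongside sham and Ovx vehicle groups. Femurs were scanned by microCT. BV/TV, Tb.N and Tb.Sp were derived by the mean intercept length method. Mean ± SE.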

[3] = Acute toxicity in Swiss albino mouse assessed as basophil count at 300 mg/kg, po measured after 7 days (reference value: 1.50 +/- 0.29 %); assay type: organism-based; conditions: in vivo, 168 h, time 7 day
[4] = Tmax in Sprague-Dawley rat at 1 mg/kg, po measured upto 24 hrs by LC-MS/MS analysis; assay type: ADME, organism-based; conditions: in vivo
How it was run: (§1)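 Female Sprague-Dawley rats (n = 4), fasted overnight 12–14 h, dosed orally at 1 mg kg-1 as a 0.25% CMC suspension and fed 3 h post-dose. Retro-orbital blood was taken from 0.25 to 24 h. Plasma was hexane-extracted and assayed by LC-MS/MS. Cmax and Tmax were read from the data; other parameters came from non-compartmental analysis. Mean ± S.D.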

[5] = Acute toxicity in Swiss albino mouse assessed as RBC count at 300 mg/kg, po measured after 7 days (Rvb =6.0 +/- 0.28 million/mm3); assay type: organism-based; conditions: in vivo, 168 h, time 7 day
[6] = Acute toxicity in Swiss albino mouse assessed as absolute ovary weight at 300 mg/kg, po measured after 7 days (reference value: 0.04+/- 0.02 g); assay type: organism-based; conditions: in vivo, 168 h, time 7 day
[7] = Acute toxicity in Swiss albino mouse assessed as monocyte count at 50 mg/kg, po measured after 7 days (reference value: 12.58 +/- 2.86 %); assay type: organism-based; conditions: in vivo, 168 h, time 7 day
[8] = Acute toxicity in Swiss albino mouse assessed as haemoglobin level at 5 mg/kg, po measured after 7 days (reference value: 10.86 +/- 0.87 g/dL); assay type: organism-based; conditions: in vivo, 168 h, time 7 day
[9] = Acute toxicity in Swiss albino mouse assessed as WBC count per thousand/mm3 at 5 mg/kg, po measured after 7 days (reference value: 6.84 +/- 0.83 /mm3); assay type: organism-based; conditions: in vivo, 168 h, time 7 day
[10] = Acute toxicity in Swiss albino mouse assessed as serum protein level at 5 mg/kg, po measured after 7 days (reference value: 0.66 +/- 0.01 mg/ml); assay type: organism-based; conditions: in vivo, 168 h, time 7 day
[11] = Acute toxicity in Swiss albino mouse assessed as absolute kidney weight at 5 mg/kg, po measured after 7 days (reference value: 0.29 +/- 0.02 g); assay type: organism-based; conditions: in vivo, 168 h, time 7 day
[12] = Acute toxicity in Swiss albino mouse assessed as ALKP level at 1000 mg/kg, po measured after 7 days (reference value: 379.25 +/- 27.08 U/L); assay type: organism-based; conditions: in vivo, 168 h, time 7 day
[13] = Acute toxicity in Swiss albino mouse assessed as WBC count per thousand/mm3 at 1000 mg/kg, po measured after 7 days (reference value: 6.84 +/- 0.83 /mm3); assay type: organism-based; conditions: in vivo, 168 h, time 7 day
[14] = Acute toxicity in Swiss albino mouse assessed as tissue protein level at 5 mg/kg, po measured after 7 days (reference value: 0.029 +/- 0.004 mg/ml); assay type: organism-based; conditions: in vivo, 168 h, time 7 day
[15] = Acute toxicity in Swiss albino mouse assessed as body weight at 5 mg/kg, po measured on day 7 (reference value: 22.75 +/- 0.38 g); assay type: organism-based; conditions: in vivo, 168 h, time 7 day
[16] = Acute toxicity in Swiss albino mouse assessed as RBC count at 50 mg/kg, po measured after 7 days (Rvb =6.0 +/- 0.28 million/mm3); assay type: organism-based; conditions: in vivo, 168 h, time 7 day
[17] = Acute toxicity in Swiss albino mouse assessed as relative ovary weight at 300 mg/kg, po measured after 7 days (reference value: 0.07 +/- 0.02 %); assay type: organism-based; conditions: in vivo, 168 h, time 7 day
[18] = Acute toxicity in Swiss albino mouse assessed as ALKP level at 50 mg/kg, po measured after 7 days (reference value: 379.25 +/- 27.08 U/L); assay type: organism-based; conditions: in vivo, 168 h, time 7 day
[19] = Acute toxicity in Swiss albino mouse assessed as albumin level at 5 mg/kg, po measured after 7 days (reference value: 3.24 +/- 0.30 g/dL); assay type: organism-based; conditions: in vivo, 168 h, time 7 day
[20] = Acute toxicity in Swiss albino mouse assessed as relative uterus weight at 50 mg/kg, po measured after 7 days (reference value: 1.63 +/- 0.71 %); assay type: organism-based; conditions: in vivo, 168 h, time 7 day
[21] = Acute toxicity in Swiss albino mouse assessed as relative heart weight at 1000 mg/kg, po measured after 7 days (reference value: 0.51 +/- 0.02 %); assay type: organism-based; conditions: in vivo, 168 h, time 7 day
[22] = Acute toxicity in Swiss albino mouse assessed as tissue protein level at 300 mg/kg, po measured after 7 days (reference value: 0.029 +/- 0.004 mg/ml); assay type: organism-based; conditions: in vivo, 168 h, time 7 day
[23] = Cmax in Sprague-Dawley rat at 1 mg/kg, po measured upto 24 hrs by LC-MS/MS analysis; assay type: ADME, organism-based; set-up: route oral, dose 1 mg/kg, time <=24; conditions: in vivo; how it was run: as §1
[24] = Acute toxicity in Swiss albino mouse assessed as cholesterol level at 300 mg/kg, po measured after 7 days (reference value: 265.76 +/- 24.78 mg/dL); assay type: organism-based; conditions: in vivo, 168 h, time 7 day
[25] = Acute toxicity in Swiss albino mouse assessed as albumin level at 50 mg/kg, po measured after 7 days (reference value: 3.24 +/- 0.30 g/dL); assay type: organism-based; conditions: in vivo, 168 h, time 7 day
[26] = Acute toxicity in Swiss albino mouse assessed as basophil count at 1000 mg/kg, po measured after 7 days (reference value: 1.50 +/- 0.29 %); assay type: organism-based; conditions: in vivo, 168 h, time 7 day
[27] = Acute toxicity in Swiss albino mouse assessed as relative kidney weight at 300 mg/kg, po measured after 7 days (reference value: 1.25 +/- 0.08 %); assay type: organism-based; conditions: in vivo, 168 h, time 7 day
[28] = Acute toxicity in Swiss albino mouse assessed as reduced GSH level at 1000 mg/kg, po measured after 7 days (reference value: 18.20 +/- 1.56 ug/mg of protein); assay type: organism-based; conditions: in vivo, 168 h, time 7 day
[29] = Elimination rate constant in Sprague-Dawley rat at 1 mg/kg, iv measured upto 24 hrs by LC-MS/MS analysis; assay type: ADME, organism-based; conditions: in vivo
[30] = AUC (0 to infinity) in Sprague-Dawley rat at 1 mg/kg, iv measured upto 24 hrs by LC-MS/MS analysis; assay type: ADME, organism-based; set-up: route intravenous, dose 1 mg/kg, time <=24; conditions: in vivo
How it was run: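 Female Sprague-Dawley rats (n = 4 per route), fasted overnight; 1 mg/kg oral (0.25% CMC) or i.v. tail-vein bolus (DMSO-PEG400-ethanol-water). Plasma was sampled to 24 h and assayed by LC-MS/MS (0.5-200 ng/mL). Non-compartmental AUC0-∞ = AUC0-t + Clast/kel; mean ± S.D.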

[31] = Acute toxicity in Swiss albino mouse assessed as eosinophil count at 50 mg/kg, po measured after 7 days (reference value: 6.34 +/- 1.04 %); assay type: organism-based; conditions: in vivo, 168 h, time 7 day
[32] = Acute toxicity in Swiss albino mouse assessed as body weight at 300 mg/kg, po observed on day 1 (reference value: 20.38 +/- 0.24 g); assay type: organism-based; conditions: in vivo, 24 h, time 1 day

With `CCCCN(C)C(=O)CCCCOc1ccc([C@H]2c3ccc(OC)cc3OC(C)(C)[C@@H]2c2ccccc2)cc1` the Activity [1] was 20.38 g, the Activity [2] was “Active” and the Activity [3] was 1.25%. For the same molecule, the Tmax [4] was 1.5 h, the Activity [5] was 7.31 million/mm3 and the Activity [6] was 0.06 g. The Activity [7] was 12.35%, the Activity [8] was 12.94 g/dL and the Activity [9] was 6.1 10^3/mm3. It also gave an Activity [10] of 0.74 mg/mL, an Activity [11] of 0.28 g and an Activity [12] of 378.12 U/L. For the same molecule, the Activity [13] was 5.1 /mm3, the Activity [14] was 0.035 mg/mL and the Activity [15] was 24.25 g. The Activity [16] was 8.16 million/mm3, the Activity [17] was 0.29% and the Activity [18] was 306.33 U/L. It also gave an Activity [19] of 3.97 g/dL, an Activity [20] of 1.17% and an Activity [21] of 0.57%. For the same molecule, the Activity [22] was 0.034 mg/mL, the Cmax [23] was 38.9 ng/mL and the Activity [24] was 257.26 mg/dL. It also gave an Activity [25] of 2.77 g/dL, an Activity [26] of 1.75% and an Activity [27] of 1.14%. The Activity [28] was 13.98 µg/mg, the k el at 24 h [29] was 5.47e-05 s⁻¹ and the AUC(0-inf) [30] was 906 ng·h/mL. For the same molecule, the Activity [31] was 6.99% and the Activity [32] was 19.61 g.
